# Screening results: PubChem BioAssay, several laboratories
# E coli WT exp: growth inhibitors of wild-type E. coli, primary screen, strain BW25113, expanded library, OD600; OD600 absorbance; growth inhibition, % at 100 µM; 98,000 tested, 0.15% active; AID 710, 2007;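 active = growth inhibition above about 50% at one test dose, limit read from the data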;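 note: growth measured after 20 h incubation at 37 °C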
# tolC growth inh: growth inhibitors of E. coli tolC mutant, primary screen, strain BW25113 ΔtolC::kan, 384-well. OD615. growth inhibition, % at 10 µM (by protocol). 65,000 tested, 2.2% active;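 active = growth inhibition at or above a cutoff equal to the mean over every tested compound plus 3 SD, cut at about 60% in these data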;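 note: growth measured after 20 h incubation at 37 °C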
#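 signal = optical density read at 615 nm | test system = E. coli ΔtolC::kan strain BW25113 | timing = 20 h compound exposure of bacteria at 37 °C | buffer or medium = LB medium plus 50 µg/mL kanamycin | compound dosing = 10 µM final, single dose | evaluation = % inhibition of E. coli growth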
# PostGolgi ctrl: growth inhibition of yeast control strain, primary screen, counter-screen for post-Golgi transport modulator project; efflux-deficient yeast background strain, growth absorbance A615, 16 h; inhibition, % at 10 µM; 98,000 tested, 5% active; AID 738, 2007
# Pyk2 oligo antag: antagonists of Pyk2 self-association, primary screen, Q293 cells, FERM NanoBiT luminescence, HTS; hits give low values; 99,000 tested, 0.83% active; Protein-tyrosine kinase 2-beta (Homo sapiens), Q14289; z-score (the deposit names both 25 µM and 10 µM);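 active = Z-score of -3 or lower, scaled per plate to the spread of control and sample wells; inactive = z-score above -3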;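 note: negative z-score means lost luminescence so less FERM oligomerization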
# PostGolgi yeast: phenotypic screen on post-Golgi transport, primary screen; post-Golgi transport phenotypic cell assay; 98,000 tested, 0.9% active; inhibition, % at 10 µM;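 note: yeast cells grown in 1536-well plates; yeast grown about 18 h at 30C before absorbance read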
# Calb biofilm kill: clotrimazole potentiators killing Candida biofilms, primary screen, with clotrimazole, Alamar Blue; 85,000 tested, 0.14% active; inhibition, % at 6 µM; C. albicans biofilm + clotrimazole;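 active = inhibition above 20%; inactive = inhibition below 20%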;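 note: preformed 24 hr biofilms exposed to compound for 48 hr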
# Numbers stand for hits; i = inactive; nt = no result given. In the library only some 6.5% were active in any assay of this set; here they are far more common. Cut-off read from the data, not from the text of the source, unless noted: active = inhibition above about 30%; inactive = the rest.
SMILES,E coli WT exp,tolC growth inh,PostGolgi ctrl,Pyk2 oligo antag,PostGolgi yeast,Calb biofilm kill
Cc1cccc(C)c1OCC(=O)N=Nc1c(O)[nH]c2ccc(Br)cc12,i,nt,38,i,i,i
CCc1nnc(NC(=O)c2ccc(S(=O)(=O)N3CCCCC3C)cc2)s1 (stereo not drawn),i,i,i,i,i,i
CCCCOCCCNC(=O)/C=C/c1ccccc1Cl,nt,nt,nt,i,nt,nt
COC(=O)c1ccccc1NC(=O)CSc1nnc(-c2cccnc2)n1C,nt,nt,nt,i,nt,i
C/C=C/Cn1c(SCCCc2ccccc2)nc2c1c(=O)[nH]c(=O)n2C,i,i,41,nt,i,i
S=C(Nc1ccc(Cl)c(Cl)c1)NN1CCOCC1,nt,nt,nt,i,nt,nt
O=C(O)c1sccc1SCc1ccc(Cl)cc1Cl,i,nt,i,i,i,nt
CCC(CC)NC(=O)Cc1ccccc1OC,i,nt,i,i,i,i
Cc1cc(NC(=O)c2ccc(Cl)cc2)c(C(C)C)cc1O,i,nt,i,i,i,nt
Cc1ccc([N+](=O)[O-])cc1N=C(c1cccc(Br)c1)N1CCOCC1,i,nt,34,i,i,nt
O=[N+]([O-])c1ccc(N2N=C(c3ccco3)CC2c2ccccc2)cc1 (stereo not drawn),i,nt,31,i,i,nt
COc1cnn(-c2ccccc2)c(=O)c1SCc1ccc(Cl)c(Cl)c1,i,nt,60,i,i,nt
CC(C)CCNC(=O)C(c1ccco1)N(Cc1cccs1)C(=O)Cn1nnc2ccccc21 (stereo not drawn),i,i,i,-3.1,i,i
COc1ccc(-n2nc(C(=O)NCC(=O)Nc3ccccn3)c3ccccc3c2=O)cc1Cl,i,nt,i,i,i,nt
Cc1ccccc1-c1nn2c(-c3ccccc3)nnc2s1,i,i,41.3,i,i,i
O=C(CCN1C(=O)c2ccccc2C1=O)N1CCC(c2ccccc2)C1 (stereo not drawn),i,i,32,i,i,i
C=CCn1cc(C(=O)NCc2ccco2)c(=O)c2cc(S(=O)(=O)N3CCCCCC3)ccc21,i,67.8,i,i,i,nt
O=C(NNS(=O)(=O)c1cc(Cl)cc(Cl)c1)c1sccc1-n1cccc1,i,nt,i,i,i,nt
CCCc1cc(C(=O)Nc2cccc(Cl)c2)no1,i,98,i,nt,i,i
CC1(CC(=O)N/N=C/c2ccc(OCc3ccc(Cl)cc3Cl)cc2)OCCCO1,i,nt,42,i,i,nt
N#CC(C#N)=c1ccc2c(c1)N1C3=C(CCCC3)CC3CCCCC31N=2 (stereo not drawn),i,82,50,i,44,i
CCCn1c(NC(=O)C2CCN(S(=O)(=O)c3cccs3)CC2)nc2ccccc21,i,i,32,i,i,i
Cc1sc(NC(=O)c2ccco2)c(C(c2cccnc2)N2CCC(C)CC2)c1C (stereo not drawn),i,nt,41,-4.3,86,i
O=C(Nc1nnc(-c2ccccc2)o1)c1nc2ccccc2s1,nt,73,nt,nt,nt,i
CCOc1c(Br)ccc2c1sc1nc[nH]c(=O)c12,i,i,i,i,i,i
SMILES,E coli WT exp,tolC growth inh,PostGolgi ctrl,Pyk2 oligo antag,PostGolgi yeast,Calb biofilm kill
CC1CC(C)CN(S(=O)(=O)c2ccc(C(=O)Nc3nnc(-c4cccs4)o3)cc2)C1 (stereo not drawn),i,99,i,-4.5,i,i
c1ccc(-n2ncc3c(NCc4ccc5c(c4)OCO5)ncnc32)cc1,nt,i,nt,i,nt,i
CC(C)(C)OC(=O)N1CCC[C@H]1c1nnc(SCc2ccccc2Cl)o1,i,i,i,i,i,i
COCCNC(=O)C(c1cccs1)N(Cc1cccs1)C(=O)Cn1nnc2ccccc21 (stereo not drawn),nt,nt,nt,i,nt,i
Cc1cc(C)nc(SCC2COc3ccccc3O2)n1 (stereo not drawn),i,i,i,i,i,i
O=c1c(Cl)c(N2CCN(S(=O)(=O)c3ccc(F)cc3)CC2)cnn1-c1cccc(Cl)c1,i,nt,i,i,i,nt
CCOC(=O)C(C(=O)Nc1cccc(C)c1)C1CCCCC1 (stereo not drawn),i,nt,i,i,i,i
CCc1cc2c(=O)c(-c3ccc4c(c3)OCCO4)coc2cc1OC(=O)c1ccco1,i,i,i,-3.5,i,i
CC1CCC(C(=O)c2c(O)c3ccccc3oc2=O)CC1 (stereo not drawn),i,nt,i,i,i,i
CC(C)(C)OC(=O)N1CCC[C@H]1c1nnc(SCc2ccc(Cl)cc2Cl)o1,i,89,i,i,i,i
COc1ccc(-c2nnc3sc(COc4ccccc4)nn23)cc1,i,i,i,i,i,i
